Data published in ChEMBL document CHEMBL1123391, “Synthesis and investigation of the beta-adrenoceptor agonist and platelet antiaggregatory properties of 1,7,8-trisubstituted 2,3,4,5-tetrahydro-1H-2-benzazepine analogues of trimetoquinol” (J Med Chem, 1986).

Columns and labels:
Assay type in all cases: functional, organism-based
[1] = species on record: Homo sapiens; assay: Inhibitory activity against phospholipase C (PLC 0.05 U/mL) induced aggregation in Human Platelets
How it was run: (§1)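 Washed platelets from drug-free (≥10 days) human volunteers, suspended in modified Tyrode's solution pH 7.4 at 3 × 10^8/mL. Compound preincubated 3 min at 37 °C before agonist addition. Aggregation read turbidometrically (Born method, Mustard modification) in a dual-channel aggregometer. Values mean ± SEM from four to six donors; tested up to 400 μM.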

[2] = species on record: Homo sapiens; assay: Inhibitory activity against endoperoxide (U-46,619 2 uM) induced aggregation in Human Platelets; NI is No Inhibitory activity up to a concentration of 400 uM; how it was run: as §1
[3] = species on record: Homo sapiens; assay: Inhibitory activity against thrombin (0.03 U/mL) induced aggregation in Human Platelets; NI is No Inhibitory activity up to a concentration of 400 uM; how it was run: as §1
[4] = species on record: Homo sapiens; assay: Inhibitory activity against endoperoxide (U-46,619 2 uM) induced aggregation in Human Platelets; how it was run: as §1
[5] = species on record: Homo sapiens; assay: Inhibitory activity against thrombin (0.03 U/mL) induced aggregation in Human Platelets; how it was run: as §1

| SMILES | IC50 [1] | IC50 [2] | IC50 [3] | IC50 [4] | IC50 [5] |
| --- | --- | --- | --- | --- | --- |
| COc1cc(CC2NCCCc3cc(O)c(O)cc32)cc(OC)c1OC (configuration not stated) | 30 µM | No inhibition | No inhibition | – | – |
| COc1cc(C[C@H]2NCCc3cc(O)c(O)cc32)cc(OC)c1OC | 175 µM | – | – | 0.14 µM | 150 µM |
| COc1cc(C[C@@H]2NCCc3cc(O)c(O)cc32)cc(OC)c1OC [TRETOQUINOL] | 50 µM | – | – | 11 µM | 50 µM |
| COc1cc(CC2NCCCc3cc4c(cc32)OCO4)cc(OC)c1OC (configuration not stated) | 3 µM | No inhibition | No inhibition | – | – |
